The compounds below were run against 11-beta-hydroxysteroid dehydrogenase 1 (Mus musculus) (UniProt P50172) (assay: Inhibition of mouse 11beta-HSD1 expressed in HEK293 cell microsomes assessed as inhibition of [3H]cortisone conversion to [3H]cortisol at 1 uM by scintillation proximity assay). Conditions: Microsome.
Sequence of 11-beta-hydroxysteroid dehydrogenase 1 (Mus musculus) (P50172 whole entry, looked up): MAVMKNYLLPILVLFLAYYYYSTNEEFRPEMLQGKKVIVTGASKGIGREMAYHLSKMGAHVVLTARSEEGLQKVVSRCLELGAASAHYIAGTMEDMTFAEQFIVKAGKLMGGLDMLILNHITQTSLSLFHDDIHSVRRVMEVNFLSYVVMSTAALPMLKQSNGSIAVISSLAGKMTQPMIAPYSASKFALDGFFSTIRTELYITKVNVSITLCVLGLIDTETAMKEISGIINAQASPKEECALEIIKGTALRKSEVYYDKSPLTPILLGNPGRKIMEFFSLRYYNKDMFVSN
Summary of the method: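 Primary single-concentration screen in the SPA. Mouse 11β-HSD1 HEK-293 stable-transfectant microsomes are incubated with NADPH and [3H]cortisone, and [3H]cortisol is captured by antibody-coupled protein A SPA beads. Inhibitory ratio is the average of two determinations, with deviation from the average of 10% of the average value.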
`C=C1[C@H]2C[C@H](OC(=O)N3CCOCC3)[C@H]3[C@]4(C)CCC[C@@](C)(C(=O)O)[C@H]4CC[C@]3(C2)[C@@H]1O` showed an inhibition of 35.2%.
In the case of `C=C1C[C@@]23CC[C@H]4[C@@](C)(CCC[C@@]4(C)NC(=O)Nc4nccs4)[C@@H]2CC[C@H]1C3`, the inhibition is reported as 18.2%.
For `CC1(C)[C@@H](O)CC[C@]2(C)[C@H]3C(=O)C=C4[C@@H]5C[C@@](C)(C(=O)O)CC[C@]5(C)CC[C@@]4(C)[C@]3(C)CC[C@@H]12`, the inhibition was 96.7%.
`C=C1C[C@@]23CC[C@H]4[C@@](C)(CCC[C@@]4(C)N=C=O)[C@@H]2CC[C@H]1C3` was tested, and the inhibition was 55.5%.
Work on `C=C1[C@H]2C[C@H](O)[C@H]3[C@]4(C)CCC[C@@](C)(CO)[C@H]4CC[C@]3(C2)[C@@H]1O` yielded an inhibition of 27.3%.
`C=C1[C@H]2C[C@H](OC(=O)Nc3nccs3)[C@H]3[C@]4(C)CCC[C@@](C)(C(=O)O)[C@H]4CC[C@]3(C2)[C@@H]1O` gave an inhibition of 11.6%.
For `C[C@@]12CCC[C@@](C)(C(=O)O)[C@H]1CC[C@]13CC(=O)[C@@H](CC[C@H]12)C3`, the inhibition was 19.6%.
Compound `C=C1[C@H]2C[C@H](OC(=O)c3ccccc3)[C@H]3[C@]4(C)CCC[C@@](C)(C(=O)O)[C@H]4CC[C@]3(C2)[C@@H]1O` has an inhibition of 21.3%.
In the case of `C=C1[C@H]2C[C@H](OC(=O)c3ccc(Br)cc3)[C@H]3[C@]4(C)CCC[C@@](C)(C(=O)O)[C@H]4CC[C@]3(C2)[C@@H]1O`, the inhibition is reported as 32.7%.
`C=C1[C@H]2C[C@H](O)[C@H]3[C@]4(C)CCC[C@@](C)(NC(=O)NC)[C@H]4CC[C@]3(C2)[C@@H]1O` gave an inhibition of 19.4%.
Work on `C=C1[C@H]2CC[C@H]3[C@]4(C)CCC[C@@](C)(C(=O)O)[C@H]4CC[C@]3(C2)[C@@H]1F` yielded an inhibition of 56%.
For `C=C1[C@H]2C[C@H](O)[C@H]3[C@]4(C)CCC[C@@](C)(NC(=O)Nc5nccs5)[C@H]4CC[C@]3(C2)[C@@H]1O`, the inhibition was 5.39%.
`C=C1C[C@@]23CC[C@@H]4[C@](C)(CF)CCC[C@@]4(C)[C@@H]2CC[C@H]1C3` was tested, and the inhibition was 37.7%.
For `C[C@H]1[C@H]2C[C@H](O)[C@H]3[C@]4(C)CCC[C@@](C)(C(=O)O)[C@H]4CC[C@]3(C2)[C@@H]1O`, the inhibition was 11.6%.
`C=C1[C@H]2C[C@H](O)[C@H]3[C@]4(C)CCC[C@@](C)(C(=O)O)[C@H]4CC[C@]3(C2)[C@@H]1O` was tested, and the inhibition was 16.5%.
Work on `C=C1[C@H]2C[C@H](O)[C@H]3[C@]4(C)CCC[C@@](C)(NC(=O)N5CCNCC5)[C@H]4CC[C@]3(C2)[C@@H]1O` yielded an inhibition of 12.7%.
`C[C@@]12CCC[C@@](C)(C(=O)O)[C@H]1CC[C@@]13C[C@H](C[C@H](O)[C@@H]21)[C@]1(CO1)[C@H]3O` showed an inhibition of 16.8%.
`C=C1[C@H]2C[C@H](O)[C@H]3[C@]4(C)CCC[C@@](C)(N=C=O)[C@H]4CC[C@]3(C2)[C@@H]1O` showed an inhibition of 16.8%.
For `C=C1[C@H]2C[C@H](O)[C@H]3[C@]4(C)CCC[C@@](C)(NC(=O)Nc5ccc(C(F)(F)F)cc5)[C@H]4CC[C@]3(C2)[C@@H]1O`, the inhibition was 3.69%.
In the case of `C=C1[C@@H](O)[C@@]23CC[C@H]4[C@@](C)(CCC[C@@]4(C)C(=O)O)[C@@H]2C=C[C@H]1C3`, the inhibition is reported as 19.6%.
In the case of `C=C1[C@H]2C[C@H](O)[C@H]3[C@]4(C)CCC[C@@](C)(NC(=O)N5CCOCC5)[C@H]4CC[C@]3(C2)[C@@H]1O`, the inhibition is reported as 21.4%.
Work on `C=C1[C@H]2C[C@H](O)[C@H]3[C@]4(C)CCC[C@@](C)(NC(=O)NC(C)(C)C)[C@H]4CC[C@]3(C2)[C@@H]1O` yielded an inhibition of 11.3%.
For `C=C1[C@H]2C[C@H](O)[C@H]3[C@]4(C)CCC[C@@](C)(NC(=O)N5CCCC5)[C@H]4CC[C@]3(C2)[C@@H]1O`, the inhibition was 9.21%.
`C=C1[C@H]2C[C@H](O)[C@H]3[C@]4(C)CCC[C@@](C)(NC(=O)N(C)OC)[C@H]4CC[C@]3(C2)[C@@H]1O` gave an inhibition of 16.1%.
Work on `C=C1[C@H]2C[C@H](O)[C@H]3[C@]4(C)CCC[C@@](C)(C(=O)OC)[C@H]4CC[C@]3(C2)[C@@H]1O` yielded an inhibition of 25.1%.
For `C=C1C(=O)[C@@]23CC[C@H]4[C@@](C)(CCC[C@@]4(C)C(=O)O)[C@@H]2[C@@H](O)C[C@H]1C3`, the inhibition was 25.3%.
Compound `C=C1[C@H]2C[C@H](OC(=O)c3ccc(N(C)C)cc3)[C@H]3[C@]4(C)CCC[C@@](C)(C(=O)O)[C@H]4CC[C@]3(C2)[C@@H]1O` has an inhibition of 34%.

From ChEMBL document CHEMBL2401669, “Discovery and structure-activity relationships of ent-Kaurene diterpenoids as potent and selective 11β-HSD1 inhibitors: potential impact in diabetes” (Eur J Med Chem, 2013)
